Experimental data reported in ChEMBL document CHEMBL3808369, “Identification of Cyproheptadine as an Inhibitor of SET Domain Containing Lysine Methyltransferase 7/9 (Set7/9) That Regulates Estrogen-Dependent Transcription” (J Med Chem, 2016).
Active and inactive are the calls of the source. The rule behind the calls is not given here.

Legend:
[1] = target: T1, Histone-lysine N-methyltransferase SETD7 (Homo sapiens, UniProt Q8WTS6); test: Inhibition of recombinant Set7/9 (unknown origin) expressed in Escherichia coli BL21 (DE3) using biotinylated histone H3-derived peptide/SAM as substrate by alphaLISA
T1 sequence (Q8WTS6 whole entry): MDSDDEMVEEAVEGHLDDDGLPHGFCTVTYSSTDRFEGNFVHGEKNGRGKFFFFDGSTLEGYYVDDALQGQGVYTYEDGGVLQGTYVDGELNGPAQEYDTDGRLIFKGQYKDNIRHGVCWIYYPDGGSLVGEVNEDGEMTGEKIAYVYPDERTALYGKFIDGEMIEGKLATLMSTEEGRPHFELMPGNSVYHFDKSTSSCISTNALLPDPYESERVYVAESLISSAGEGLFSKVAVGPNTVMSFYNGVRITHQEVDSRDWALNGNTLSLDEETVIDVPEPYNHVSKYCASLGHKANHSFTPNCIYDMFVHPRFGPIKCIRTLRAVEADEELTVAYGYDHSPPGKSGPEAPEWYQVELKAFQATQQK

MCF7 [2] = test: Antitumor activity against Fucci introduced human MCF7 cells xenografted in Balb/c-nu/nu mouse at 20 mg/kg, ip qd administered as single dose; format: functional, organism-based
Outline: (§1)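 Female Balb/C-nu/nu mice, 7 weeks old, carried mammary Fucci-MCF7 xenografts (about 2 × 10^7 cells) grown to about 100 mm3. A single ip dose of 20 mg/kg in saline with 10% ethanol was given on day 1; a vehicle group ran alongside. Caliper tumor volume (a2b)/2 and body weight were recorded every 3 or 4 days to day 15. Tumor volume relative to day 1; six mice, mean ± SE.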

MCF7 [3] = test: Antitumor activity against Fucci introduced human MCF7 cells xenografted in Balb/c-nu/nu mouse at 20 mg/kg, ip qd administered as continuous dose for 8 days measured every 3 to 4 days until day 15; format: functional, organism-based
Outline: (§2)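 Female Balb/C-nu/nu mice, 7 weeks old, each inoculated with about 2 × 10^7 Fucci-MCF7 cells in the mammary gland. Dosing started when tumors reached about 100 mm3, 13 days after inoculation. 20 mg/kg given ip once daily, days 1–8, in saline with 10% ethanol; a vehicle group ran alongside. Caliper tumor volume (a2b)/2 and body weight were recorded every 3 or 4 days to day 15. Six mice per group, mean ± SE.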

Mus musculus [4] = test: Effect on body weight in Balb/c-nu/nu mouse xenografted with Fucci introduced human MCF7 cells at 20 mg/kg, ip qd administered as single dose; format: ADME, organism-based; conditions: in vivo; outline: as §1
Mus musculus [5] = test: Effect on body weight in Balb/c-nu/nu mouse xenografted with Fucci introduced human MCF7 cells at 20 mg/kg, ip qd administered as continuous dose for 8 days measured every 3 to 4 days until day 15; format: ADME, organism-based; conditions: in vivo; outline: as §2
[6] = target: T2, Histone-lysine N-methyltransferase SETD7 (Homo sapiens) (UniProt Q8WTS6); test: Inhibition of Set7/9 in human MCF7 cells assessed as reduction of ERalpha expression at 43 uM by immunoblotting analysis; format: cell-based; conditions: TDE = time-dependent effect
T2 sequence (whole entry): T1 sequence (Q8WTS6 whole entry)
Outline: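 MCF7 cells (1 × 10^5 per well) treated either with a concentration series for 48 h or with 43 μM over a time course. RIPA-sonicated lysates were immunoblotted for ERα with enhanced chemiluminescence readout.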

[7] = target: T2, Histone-lysine N-methyltransferase SETD7 (Homo sapiens); test: Inhibition of Set7/9 in human MCF7 cells assessed as half life of ERalpha at 43 uM by immunoblotting analysis in presence of cycloheximide (reference value: 15.6 +/- 1.2 hrs); format: cell-based
Outline: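 MCF7 cells treated with or without 43 μM drug in the presence of 1 μg/mL cycloheximide for various times. ERα immunoblotted from RIPA lysates and band intensity quantified to derive half-life. Three independent assays.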

[8] = target: T2, Histone-lysine N-methyltransferase SETD7 (Homo sapiens); test: Inhibition of Set7/9 in human MCF7 cells assessed as ERalpha destabilization at 43 uM for 36 hrs by immunoblotting analysis in presence of proteasome inhibitor MG132; format: cell-based
Outline: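 MCF7 cells treated with or without 43 μM drug for 36 h, then MG132 added for 12 h. Cells lysed by sonication in RIPA buffer with protease inhibitors. ERα read by SDS-PAGE/PVDF immunoblot with chemiluminescent detection.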

[9] = target: T2, Histone-lysine N-methyltransferase SETD7 (Homo sapiens); test: Non competitive inhibition of recombinant Set7/9 (unknown origin) expressed in Escherichia coli BL21 (DE3) using Ac-KRSK-MCA peptide as substrate and varying SAM preincubated for 1 hr followed by substrate addition measured after 15 mins by Lineweaver-Burk plot analysis
Outline: (§3)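 His6-tagged Set7/9 purified by Ni2+ affinity from E. coli BL21(DE3) after induction with 0.1 mM IPTG at 18 °C for 24 h. Kinetics were run in a fluorogenic HMT assay using Ac-KRSK-MCA peptide, with either SAM or peptide concentration varied. Initial velocities were analysed by Lineweaver–Burk plot, four independent assays.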

[10] = target: T2, Histone-lysine N-methyltransferase SETD7 (Homo sapiens); test: Competitive inhibition of recombinant Set7/9 (unknown origin) expressed in Escherichia coli BL21 (DE3) using varying Ac-KRSK-MCA peptide as substrate in presence of SAM preincubated for 1 hr followed by substrate addition measured after 15 mins by Lineweaver-Burk plot analysis; outline: as §3
[11] = target: T1, Histone-lysine N-methyltransferase SETD7; test: Inhibition of recombinant Set7/9 (unknown origin) expressed in Escherichia coli BL21 (DE3) using Ac-KRSK-MCA peptide/SAM as substrate preincubated for 1 hr followed by substrate addition measured after 15 mins by Dixon plot analysis
Outline: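 Fluorogenic HMT kinetics used recombinant His-Set7/9 expressed in E. coli BL21(DE3) (IPTG 0.1 mM, 18 °C, 24 h) and purified on Ni2+ affinity. The methyl acceptor was Ac-KRSK-MCA and the cofactor was SAM. Ki was obtained from a Dixon plot of initial velocity versus inhibitor. Four independent assays, SD.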

[12] = target: T3, Histone-lysine N-methyltransferase SUV39H1 (Homo sapiens) (UniProt O43463); test: Inhibition of Suv39h1 (unknown origin) by ELISA
T3 sequence (whole entry): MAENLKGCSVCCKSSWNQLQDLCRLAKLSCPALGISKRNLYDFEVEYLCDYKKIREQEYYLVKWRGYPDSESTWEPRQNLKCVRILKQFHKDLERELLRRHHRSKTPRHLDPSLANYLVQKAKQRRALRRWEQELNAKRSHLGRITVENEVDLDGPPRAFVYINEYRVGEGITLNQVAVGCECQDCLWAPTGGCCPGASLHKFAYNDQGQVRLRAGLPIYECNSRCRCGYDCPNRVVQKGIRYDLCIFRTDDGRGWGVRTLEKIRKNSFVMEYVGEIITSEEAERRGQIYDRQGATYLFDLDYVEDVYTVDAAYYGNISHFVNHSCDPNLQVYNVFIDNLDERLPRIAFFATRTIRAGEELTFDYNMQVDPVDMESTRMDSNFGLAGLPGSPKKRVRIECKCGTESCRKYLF

[13] = target: T2, Histone-lysine N-methyltransferase SETD7 (Homo sapiens); test: Inhibition of Set7/9 in human MCF7 cells assessed as suppression of beta-estradiol-induced pS2 mRNA expression at 14 to 43 uM preincubated for 24 hrs followed by beta-estradiol addition measured after 24 hrs by RT-PCR analysis

IC50 [1]: 1 µM
inhibition [6]: tde
T1/2 [7]: 10.3 h
inhibition [8]: inactive
inhibition [9]: Active
inhibition [10]: Active
Ki [11]: 15 µM
inhibition [12]: Active
inhibition [13]: Active
SMILES: CN1CCC(=C2c3ccccc3C=Cc3ccccc32)CC1 [CYPROHEPTADINE]
TGI (MCF7 [2]): Active
TGI (MCF7 [3]): Active
Activity (Mus musculus [4]): Non-toxic
Activity (Mus musculus [5]): Non-toxic
